Experimental data from ChEMBL document CHEMBL4265871, “Novel alkylated azoles as potent antifungals” (Eur J Med Chem, 2017).
In brackets after ≈: the same amount, converted by molar mass.

Key:
[1] = tested on: Candida albicans; assay: Antifungal activity against ITC and FLC-susceptible Candida albicans ATCC MYA-2876 incubated for 48 hrs by modified CLSI M27-A3 protocol based method; assay type: functional; conditions: ATCC MYA-2876, 48 h
In short: (§1)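 Because these Candida strains show trailing growth, MIC-2 was read, meaning 50% growth inhibition. Caspofungin and voriconazole were tested here; other controls came from earlier work.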

[2] = tested on: Aspergillus flavus; assay: Antifungal activity against Aspergillus flavus ATCC MYA-3631 incubated for 48 hrs by CLSI M38-A2 protocol based method; assay type: functional; conditions: ATCC MYA-3631, 48 h, read-out: MIC100
[3] = tested on: Aspergillus terreus; assay: Antifungal activity against Aspergillus terreus ATCC MYA-3633 incubated for 48 hrs by CLSI M38-A2 protocol based method; assay type: functional; conditions: ATCC MYA-3633, 48 h, read-out: MIC100
[4] = tested on: Candida albicans; assay: Antifungal activity against ITC and FLC-resistant Candida albicans ATCC MYA-90819 incubated for 48 hrs by modified CLSI M27-A3 protocol based method; assay type: functional; conditions: ATCC MYA-90819, 48 h
[5] = tested on: Candida albicans; assay: Antifungal activity against ITC and FLC-resistant Candida albicans ATCC 1237 incubated for 48 hrs by modified CLSI M27-A3 protocol based method; assay type: functional; conditions: ATCC 1237, 48 h; in short: as §1
[6] = tested on: Candida albicans; assay: Antifungal activity against ITC and FLC-susceptible Candida albicans ATCC MYA-2310 incubated for 48 hrs by modified CLSI M27-A3 protocol based method; assay type: functional; conditions: ATCC MYA-2310, 48 h
[7] = tested on: Aspergillus nidulans; assay: Antifungal activity against Aspergillus nidulans ATCC 38163 incubated for 48 hrs by CLSI M38-A2 protocol based method; assay type: functional; conditions: ATCC 38163, 48 h, read-out: MIC100
[8] = tested on: Nakaseomyces glabratus; assay: Antifungal activity against Candida glabrata ATCC 2001 incubated for 48 hrs by modified CLSI M27-A3 protocol based method; assay type: functional; conditions: ATCC 2001, 48 h
[9] = tested on: Candida parapsilosis; assay: Antifungal activity against Candida parapsilosis ATCC 22019 incubated for 48 hrs by modified CLSI M27-A3 protocol based method; assay type: functional; conditions: Lodderomyces parapsilosis, ATCC 22019, 48 h; read-out: MIC100
In short: (§2)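 For C. albicans ATCC 10231, C. krusei ATCC 6258 and C. parapsilosis ATCC 22019, MIC-0 was read, meaning complete growth inhibition. For azole controls, MIC-2 (50% growth inhibition) was reported instead. Caspofungin and voriconazole were tested here; other controls came from earlier work.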

[10] = tested on: Pichia kudriavzevii; assay: Antifungal activity against Candida krusei ATCC 6258 incubated for 48 hrs by modified CLSI M27-A3 protocol based method; assay type: functional; conditions: ATCC 6258, 48 h, read-out: MIC100; in short: as §2
[11] = tested on: Candida albicans; assay: Antifungal activity against Candida albicans ATCC 10231 incubated for 48 hrs by modified CLSI M27-A3 protocol based method; assay type: functional; conditions: ATCC 10231, 48 h, read-out: MIC100; in short: as §2
[12] = tested on: Candida albicans; assay: Antifungal activity against ITC and FLC-resistant Candida albicans ATCC MYA-1003 incubated for 48 hrs by modified CLSI M27-A3 protocol based method; assay type: functional; conditions: ATCC MYA-1003, 48 h; in short: as §1
[13] = tested on: Candida albicans; assay: Antifungal activity against Candida albicans ATCC 64124 incubated for 48 hrs by modified CLSI M27-A3 protocol based method; assay type: functional; conditions: ATCC 64124, 48 h
[14] = Hemolytic activity in mouse erythrocytes assessed as hemolysis level at 31.3 ug/ml incubated for 1 hr at 37 degC; assay type: ADME, cell-based, Erythrocyte; conditions: read-out: Activity
In short: (§3)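 Mouse erythrocytes incubated 1 h at 37 °C with test agents over 1.95 to 125 µg/mL. Percent lysis is read for each concentration.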

[15] = tested on: A549; assay: Toxicity in human A549 cells assessed as cell viability at 15.6 ug/ml incubated for 24 hrs by resazurin dye based assay; conditions: a549, 24 h
[16] = in vitro; conditions: mouse, erythrocyte
[17] = Hemolytic activity in mouse erythrocytes assessed as hemolysis level at 7.8 ug/ml incubated for 1 hr at 37 degC; assay type: ADME, cell-based, Erythrocyte; conditions: read-out: Activity; in short: as §3
[18] = tested on: BEAS-2B; assay: Toxicity in human BEAS2B cells assessed as cell viability at 15.6 ug/ml incubated for 24 hrs by resazurin dye based assay
[19] = Hemolytic activity in mouse erythrocytes assessed as hemolysis level at 1.95 ug/ml incubated for 1 hr at 37 degC; assay type: ADME, cell-based, Erythrocyte; conditions: read-out: Activity; in short: as §3
[20] = Hemolytic activity in mouse erythrocytes assessed as hemolysis level at 15.6 ug/ml incubated for 1 hr at 37 degC; assay type: ADME, cell-based, Erythrocyte; conditions: read-out: Activity; in short: as §3
[21] = Hemolytic activity in mouse erythrocytes assessed as hemolysis level at 125 ug/ml incubated for 1 hr at 37 degC; assay type: ADME, cell-based, Erythrocyte; conditions: read-out: Activity; in short: as §3
[22] = Hemolytic activity in mouse erythrocytes assessed as hemolysis level at 3.9 ug/ml incubated for 1 hr at 37 degC; assay type: ADME, cell-based, Erythrocyte; conditions: read-out: Activity; in short: as §3

SMILES | MIC50 [1] | MIC [2] | MIC [3] | MIC50 [4] | MIC50 [5] | MIC50 [6] | MIC [7] | MIC50 [8] | MIC [9] | MIC [10] | MIC [11] | MIC50 [12] | MIC50 [13] | other results
CCC(O)(Cn1cncn1)c1ccc(F)cc1F (configuration not stated) | 61.6 µM (≈ 15.6 µg/mL) | > 124 µM | > 124 µM | 124 µM (≈ 31.3 µg/mL) | > 124 µM | > 124 µM | 124 µM (≈ 31.3 µg/mL) | > 124 µM | 1.9 µM (≈ 0.481 µg/mL) | 30.8 µM (≈ 7.8 µg/mL) | 61.6 µM (≈ 15.6 µg/mL) | 30.8 µM (≈ 7.8 µg/mL) | > 124 µM | 
CCC(O)(Cn1cncn1)c1ccc(Cl)cc1Cl (configuration not stated) | 3.4 µM (≈ 0.973 µg/mL) | 54.5 µM (≈ 15.6 µg/mL) | 13.6 µM (≈ 3.89 µg/mL) | 0.84 µM (≈ 0.24 µg/mL) | 3.4 µM (≈ 0.973 µg/mL) | 3.4 µM (≈ 0.973 µg/mL) | 27.3 µM (≈ 7.81 µg/mL) | 13.6 µM (≈ 3.89 µg/mL) | < 0.1 µM | 3.4 µM (≈ 0.973 µg/mL) | 13.6 µM (≈ 3.89 µg/mL) | 6.8 µM (≈ 1.95 µg/mL) | > 109 µM | 
N[n+]1cnn(CC(=O)c2ccc(Cl)cc2Cl)c1 | > 102 µM | > 102 µM | > 102 µM | > 102 µM | > 102 µM | > 102 µM | > 102 µM | > 102 µM | > 102 µM | > 102 µM | > 102 µM | > 102 µM | > 102 µM | 
C[C@@H]1[C@H](O)[C@@H](C)/C=C/C=C/C=C/C=C/C=C/C=C/C=C/[C@H](O[C@@H]2O[C@H](C)[C@@H](O)[C@H](N)[C@@H]2O)C[C@@H]2O[C@](O)(C[C@@H](O)C[C@@H](O)[C@H](O)CC[C@@H](O)C[C@@H](O)CC(=O)O[C@H]1C)C[C@H](O)[C@H]2C(=O)O [AMPHOTERICIN B] |  |  | 4.2 µM (≈ 3.88 µg/mL) |  |  |  | 16.9 µM (≈ 15.6 µg/mL) |  | 2.1 µM (≈ 1.94 µg/mL) |  |  |  |  | MIC ([1]; read-out: MIC100): 2.1 µM (≈ 1.94 µg/mL); hemolysis at 1 h, 31.3 ug/ml [14]: 80%; viability [15]: 30%; hemolysis at 1 h [16]: 90.3%; hemolysis at 1 h, 7.8 ug/ml [17]: 3.7%; MIC [4]: 1.1 µM (≈ 1.02 µg/mL); MIC ([6]; read-out: MIC100): 2.1 µM (≈ 1.94 µg/mL); MIC [8]: 2.1 µM (≈ 1.94 µg/mL); viability [18]: 30%; hemolysis at 1 h, 1.95 ug/ml [19]: 1.7%; hemolysis at 1 h, 15.6 ug/ml [20]: 32%; hemolysis at 1 h, 125 ug/ml [21]: 92.6%; hemolysis at 1 h, 3.9 ug/ml [22]: 3.4%
CCCCCCC(O)(Cn1cncn1)c1cccc(F)c1 (configuration not stated) | 6.7 µM (≈ 1.95 µg/mL) | > 107 µM | 107 µM (≈ 31.3 µg/mL) | 6.7 µM (≈ 1.95 µg/mL) | 3.3 µM (≈ 0.962 µg/mL) | 6.7 µM (≈ 1.95 µg/mL) | 13.4 µM (≈ 3.9 µg/mL) | 26.8 µM (≈ 7.81 µg/mL) | 6.7 µM (≈ 1.95 µg/mL) | 13.4 µM (≈ 3.9 µg/mL) | > 107 µM | 107 µM (≈ 31.3 µg/mL) | > 107 µM | 
CC(O)(Cn1cncn1)c1ccc(Cl)cc1Cl (configuration not stated) | 28.7 µM (≈ 7.81 µg/mL) | > 115 µM | > 115 µM | 7.2 µM (≈ 1.96 µg/mL) | > 115 µM | > 115 µM | 7.2 µM (≈ 1.96 µg/mL) | 14.3 µM (≈ 3.89 µg/mL) | 0.88 µM (≈ 0.239 µg/mL) | 14.3 µM (≈ 3.89 µg/mL) | > 115 µM | > 115 µM | > 115 µM | 
CCCCCC(O)(Cn1cncn1)c1cccc(F)c1 (configuration not stated) | 14.1 µM (≈ 3.91 µg/mL) | ≥ 113 µM | 14.1 µM (≈ 3.91 µg/mL) | 14.1 µM (≈ 3.91 µg/mL) | 14.1 µM (≈ 3.91 µg/mL) | 14.1 µM (≈ 3.91 µg/mL) | 0.87 µM (≈ 0.241 µg/mL) | 28.1 µM (≈ 7.79 µg/mL) | 14.1 µM (≈ 3.91 µg/mL) | 14.1 µM (≈ 3.91 µg/mL) | > 113 µM | > 113 µM | > 113 µM | 
CCCC(O)(Cn1cncn1)c1ccc(F)cc1F (configuration not stated) | 58.4 µM (≈ 15.6 µg/mL) | > 117 µM | 58.4 µM (≈ 15.6 µg/mL) | 58.4 µM (≈ 15.6 µg/mL) | 117 µM (≈ 31.3 µg/mL) | 29.2 µM (≈ 7.8 µg/mL) | 29.2 µM (≈ 7.8 µg/mL) | > 117 µM | 0.22 µM (≈ 0.0588 µg/mL) | 0.22 µM (≈ 0.0588 µg/mL) | 14.6 µM (≈ 3.9 µg/mL) | 14.6 µM (≈ 3.9 µg/mL) | 117 µM (≈ 31.3 µg/mL) | 
